How the values were obtained:
Homo sapiens [1] = organism: Homo sapiens; assay: Activity of crude extract human PBMCs prodrug hydrolase from leukopheresis patient
Homo sapiens [2] = organism: Homo sapiens; assay: Activity of human PBMCs prodrug hydrolase from leukopheresis patient in Q15 pool
Homo sapiens [3] = organism: Homo sapiens; assay: Activity of human PBMCs prodrug hydrolase from leukopheresis patient in BS-HIC pool
[4] = biological target: T1, Lysosomal protective protein (Homo sapiens) (UniProt P10619); assay: Activity of purified human PBMCs Cat A from leukopheresis patient in Con A pool
T1 sequence (whole entry): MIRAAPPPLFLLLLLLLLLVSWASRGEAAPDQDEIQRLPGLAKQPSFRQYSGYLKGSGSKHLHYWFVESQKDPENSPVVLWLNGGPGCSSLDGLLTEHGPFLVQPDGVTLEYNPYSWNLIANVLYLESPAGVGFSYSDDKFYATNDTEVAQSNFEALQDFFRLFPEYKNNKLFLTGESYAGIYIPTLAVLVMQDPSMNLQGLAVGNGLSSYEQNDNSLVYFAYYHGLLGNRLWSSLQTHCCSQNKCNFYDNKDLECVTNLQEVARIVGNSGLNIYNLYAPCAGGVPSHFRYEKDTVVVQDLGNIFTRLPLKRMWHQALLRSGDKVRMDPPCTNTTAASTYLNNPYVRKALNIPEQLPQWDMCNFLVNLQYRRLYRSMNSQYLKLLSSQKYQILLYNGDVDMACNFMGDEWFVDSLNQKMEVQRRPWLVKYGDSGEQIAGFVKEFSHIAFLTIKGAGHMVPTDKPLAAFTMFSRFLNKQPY
Method in brief: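 Hydrolase purified from fresh human leukopheresis PBMCs (NP-40 extract; Source Q15, butyl Sepharose HIC, then ConA chromatography). Protein by Bradford; specific activity (pmol/min/μg) corrected for estimated 29-kDa catalytic subunit fraction.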

CC(C)OC(=O)[C@H](C)N[P@](=O)(CO[C@H](C)Cn1cnc2c(N)ncnc21)Oc1ccccc1
Activity (Homo sapiens [1]): 16 pmol/min/µg
Activity (Homo sapiens [2]): 112 pmol/min/µg
Activity (Homo sapiens [3]): 730 pmol/min/µg
Activity [4]: 35000 pmol/min/µg

Reference: ChEMBL document CHEMBL1142204, “Cathepsin A is the major hydrolase catalyzing the intracellular hydrolysis of the antiretroviral nucleotide phosphonoamidate prodrugs GS-7340 and GS-9131” (Antimicrob Agents Chemother, 2007)
